From ChEMBL document CHEMBL1268917, “Synthesis and biological evaluation of radio-iodinated benzimidazoles as SPECT imaging agents for NR2B subtype of NMDA receptor” (Bioorg Med Chem, 2010)

Legend:
Liver [1] = assay: Biodistribution in ddY mouse liver assessed per gram of tissue at 148 kBq, iv after 180 mins in presence of 200 mg/kg, iv of probenecid administered 30 mins before compound challenge (reference value: 19.13 +/- 2.09 %); details: in vivo, 3 h
Blood [2] = assay: Biodistribution in ddY mouse blood assessed per gram of tissue at 14.8 kBq, iv after 360 mins; assay type: ADME, organism-based; details: in vivo, 6 h
Summary of the method: (§1)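 Killed at set times after injection; organs and blood removed, weighed, gamma counted. Data as % injected dose per gram tissue, mean SD, n = 5–6.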

Heart [3] = assay: Biodistribution in ddY mouse heart assessed per gram of tissue at 14.8 kBq, iv after 0.5 mins; assay type: ADME, organism-based; details: in vivo
Summary of the method: as §1

Spleen [4] = assay: Biodistribution in ddY mouse spleen assessed per gram of tissue at 14.8 kBq, iv after 60 mins; assay type: ADME, organism-based; details: in vivo, 1 h
Summary of the method: (§2)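 Radioiodinated tracer (14.8 kBq) injected via tail vein into male ddY mice (6 weeks, 30–35 g). Organs removed at set times after injection, weighed and gamma-counted; uptake expressed as % injected dose per gram tissue, mean ± SD, n = 5–6.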

Liver [5] = assay: Biodistribution in ddY mouse liver assessed per gram of tissue at 14.8 kBq, iv after 180 mins; assay type: ADME, organism-based; details: in vivo, 3 h
Summary of the method: as §1

Intestine [6] = assay: Biodistribution in ddY mouse intestine assessed per gram of tissue at 14.8 kBq, iv after 60 mins; assay type: ADME, organism-based; details: in vivo, 1 h
Summary of the method: as §1

Stomach [7] = assay: Biodistribution in ddY mouse stomach assessed per gram of tissue at 14.8 kBq, iv after 30 mins; assay type: ADME, organism-based; details: in vivo, 0.5 h
Summary of the method: as §2

Intestine [8] = assay: Biodistribution in ddY mouse intestine assessed per gram of tissue at 14.8 kBq, iv after 0.5 mins; assay type: ADME, organism-based; details: in vivo
Summary of the method: as §1

Lung [9] = assay: Biodistribution in ddY mouse lung assessed per gram of tissue at 14.8 kBq, iv after 60 mins; assay type: ADME, organism-based; details: in vivo, 1 h
Summary of the method: as §2

Blood [10] = assay: Biodistribution in ddY mouse blood assessed per gram of tissue at 14.8 kBq, iv after 180 mins; assay type: ADME, organism-based; details: in vivo, 3 h
Summary of the method: as §1

Pancreas [11] = assay: Biodistribution in ddY mouse pancreas assessed per gram of tissue at 14.8 kBq, iv after 180 mins; assay type: ADME, organism-based; details: in vivo, 3 h
Summary of the method: as §2

Brain [12] = assay: Biodistribution in ddY mouse brain assessed per gram of tissue at 148 kBq, iv after 180 mins in presence of 200 mg/kg, iv of probenecid administered 30 mins before compound challenge (reference value: 0.44 +/- 0.06 %); details: in vivo, 3 h
Kidney [13] = assay: Biodistribution in ddY mouse kidney assessed per gram of tissue at 14.8 kBq, iv after 60 mins; assay type: ADME, organism-based; details: in vivo, 1 h
Summary of the method: as §1

Liver [14] = assay: Biodistribution in ddY mouse liver assessed per gram of tissue at 14.8 kBq, iv after 360 mins; assay type: ADME, organism-based; details: in vivo, 6 h
Summary of the method: as §1

Pancreas [15] = assay: Biodistribution in ddY mouse pancreas assessed per gram of tissue at 14.8 kBq, iv after 5 mins; assay type: ADME, organism-based; details: in vivo
Summary of the method: as §2

Lung [16] = assay: Biodistribution in ddY mouse lung assessed per gram of tissue at 14.8 kBq, iv after 360 mins; assay type: ADME, organism-based; details: in vivo, 6 h
Summary of the method: as §2

Spleen [17] = assay: Biodistribution in ddY mouse spleen assessed per gram of tissue at 14.8 kBq, iv after 30 mins; assay type: ADME, organism-based; details: in vivo, 0.5 h
Summary of the method: as §2

Lung [18] = assay: Biodistribution in ddY mouse lung assessed per gram of tissue at 14.8 kBq, iv after 180 mins; assay type: ADME, organism-based; details: in vivo, 3 h
Summary of the method: as §2

Intestine [19] = assay: Biodistribution in ddY mouse intestine assessed per gram of tissue at 14.8 kBq, iv after 30 mins; assay type: ADME, organism-based; details: in vivo, 0.5 h
Summary of the method: as §1

Kidney [20] = assay: Biodistribution in ddY mouse kidney assessed per gram of tissue at 14.8 kBq, iv after 180 mins; assay type: ADME, organism-based; details: in vivo, 3 h
Summary of the method: as §1

Spleen [21] = assay: Biodistribution in ddY mouse spleen assessed per gram of tissue at 14.8 kBq, iv after 0.5 mins; assay type: ADME, organism-based; details: in vivo
Summary of the method: as §2

Lung [22] = assay: Biodistribution in ddY mouse lung assessed per gram of tissue at 14.8 kBq, iv after 30 mins; assay type: ADME, organism-based; details: in vivo, 0.5 h
Summary of the method: as §2

Stomach [23] = assay: Biodistribution in ddY mouse stomach assessed per gram of tissue at 14.8 kBq, iv after 60 mins; assay type: ADME, organism-based; details: in vivo, 1 h
Summary of the method: as §2

Spleen [24] = assay: Biodistribution in ddY mouse spleen assessed per gram of tissue at 14.8 kBq, iv after 360 mins; assay type: ADME, organism-based; details: in vivo, 6 h
Summary of the method: as §2

Brain [25] = assay: Biodistribution in ddY mouse brain assessed per gram of tissue at 14.8 kBq, iv after 5 mins; assay type: ADME, organism-based; details: in vivo
Summary of the method: as §1

Intestine [26] = assay: Biodistribution in ddY mouse intestine assessed per gram of tissue at 14.8 kBq, iv after 360 mins; assay type: ADME, organism-based; details: in vivo, 6 h
Summary of the method: as §1

Spleen [27] = assay: Biodistribution in ddY mouse spleen assessed per gram of tissue at 14.8 kBq, iv after 5 mins; assay type: ADME, organism-based; details: in vivo
Summary of the method: as §2

Kidney [28] = assay: Biodistribution in ddY mouse kidney assessed per gram of tissue at 14.8 kBq, iv after 360 mins; assay type: ADME, organism-based; details: in vivo, 6 h
Summary of the method: as §1

Heart [29] = assay: Biodistribution in ddY mouse heart assessed per gram of tissue at 14.8 kBq, iv after 180 mins; assay type: ADME, organism-based; details: in vivo, 3 h
Summary of the method: as §1

Kidney [30] = assay: Biodistribution in ddY mouse kidney assessed per gram of tissue at 148 kBq, iv after 180 mins in presence of 50 mg/kg, iv of cyclosporin A administered 30 mins before compound challenge (reference value: 4.49 +/- 1.34 %); assay type: ADME, organism-based; set-up: dose 50 mg/kg, route intravenous; details: in vivo, 3 h
Liver [31] = assay: Biodistribution in ddY mouse liver assessed per gram of tissue at 14.8 kBq, iv after 30 mins; assay type: ADME, organism-based; details: in vivo, 0.5 h
Summary of the method: as §1

Kidney [32] = assay: Biodistribution in ddY mouse kidney assessed per gram of tissue at 148 kBq, iv after 180 mins in presence of 200 mg/kg, iv of probenecid administered 30 mins before compound challenge (reference value: 6.29 +/- 1.47 %); details: in vivo, 3 h
Blood [33] = assay: Biodistribution in ddY mouse blood assessed per gram of tissue at 14.8 kBq, iv after 30 mins; assay type: ADME, organism-based; details: in vivo, 0.5 h
Summary of the method: as §1

Pancreas [34] = assay: Biodistribution in ddY mouse pancreas assessed per gram of tissue at 14.8 kBq, iv after 60 mins; assay type: ADME, organism-based; details: in vivo, 1 h
Summary of the method: as §2

Stomach [35] = assay: Biodistribution in ddY mouse stomach assessed per gram of tissue at 14.8 kBq, iv after 360 mins; assay type: ADME, organism-based; details: in vivo, 6 h
Summary of the method: as §2

Liver [36] = assay: Biodistribution in ddY mouse liver assessed per gram of tissue at 14.8 kBq, iv after 5 mins; assay type: ADME, organism-based; details: in vivo
Summary of the method: as §1

Heart [37] = assay: Biodistribution in ddY mouse heart assessed per gram of tissue at 14.8 kBq, iv after 360 mins; assay type: ADME, organism-based; details: in vivo, 6 h
Summary of the method: as §1

Kidney [38] = assay: Biodistribution in ddY mouse kidney assessed per gram of tissue at 14.8 kBq, iv after 0.5 mins; assay type: ADME, organism-based; details: in vivo
Summary of the method: as §1

Brain [39] = assay: Biodistribution in ddY mouse brain assessed per gram of tissue at 148 kBq, iv after 180 mins in presence of 50 mg/kg, iv of cyclosporin A administered 30 mins before compound challenge (reference value: 0.50 +/- 0.04 %); assay type: ADME, organism-based; set-up: dose 50 mg/kg, route intravenous; details: in vivo, 3 h
Blood [40] = assay: Biodistribution in ddY mouse blood assessed per gram of tissue at 148 kBq, iv after 180 mins in presence of 50 mg/kg, iv of cyclosporin A administered 30 mins before compound challenge (reference value: 0.78 +/- 0.27 %); assay type: ADME, organism-based; set-up: dose 50 mg/kg, route intravenous; details: in vivo, 3 h
Liver [41] = assay: Biodistribution in ddY mouse liver assessed per gram of tissue at 14.8 kBq, iv after 0.5 mins; assay type: ADME, organism-based; details: in vivo
Summary of the method: as §1

Drug uptake (Liver [1]): 20 % ID/g
Drug uptake (Blood [2]): 0.28 % ID/g
Drug uptake (Heart [3]): 1.47 % ID/g
Drug uptake (Spleen [4]): 4.65 % ID/g
Drug uptake (Liver [5]): 32.22 % ID/g
Drug uptake (Intestine [6]): 2.35 % ID/g
Drug uptake (Stomach [7]): 2.54 % ID/g
Drug uptake (Intestine [8]): 4.02 % ID/g
Drug uptake (Lung [9]): 7.54 % ID/g
Drug uptake (Blood [10]): 0.3 % ID/g
Drug uptake (Pancreas [11]): 6.53 % ID/g
Drug uptake (Brain [12]): 0.57 % ID/g
Drug uptake (Kidney [13]): 10.34 % ID/g
Drug uptake (Liver [14]): 30.16 % ID/g
Drug uptake (Pancreas [15]): 5.74 % ID/g
Drug uptake (Lung [16]): 3.44 % ID/g
Drug uptake (Spleen [17]): 5.91 % ID/g
Drug uptake (Lung [18]): 4.75 % ID/g
Drug uptake (Intestine [19]): 2.39 % ID/g
Drug uptake (Kidney [20]): 7.74 % ID/g
Drug uptake (Spleen [21]): 0.5 % ID/g
Drug uptake (Lung [22]): 8.16 % ID/g
Drug uptake (Stomach [23]): 2.16 % ID/g
Drug uptake (Spleen [24]): 3.79 % ID/g
Drug uptake (Brain [25]): 0.42 % ID/g
Drug uptake (Intestine [26]): 5.89 % ID/g
Drug uptake (Spleen [27]): 5.66 % ID/g
Drug uptake (Kidney [28]): 5.46 % ID/g
Drug uptake (Heart [29]): 1.58 % ID/g
Drug uptake (Kidney [30]): 4.8 % ID/g
Drug uptake (Liver [31]): 28.99 % ID/g
Drug uptake (Kidney [32]): 4.2 % ID/g
Drug uptake (Blood [33]): 0.67 % ID/g
Drug uptake (Pancreas [34]): 6.35 % ID/g
Drug uptake (Stomach [35]): 2.17 % ID/g
Drug uptake (Liver [36]): 25.03 % ID/g
Drug uptake (Heart [37]): 1.58 % ID/g
Drug uptake (Kidney [38]): 5.35 % ID/g
Drug uptake (Brain [39]): 0.66 % ID/g
Drug uptake (Blood [40]): 0.52 % ID/g
Drug uptake (Liver [41]): 14.68 % ID/g
SMILES: Oc1ccc2nc(CN3CCC(Cc4ccc([125I])cc4)CC3)[nH]c2c1
